Assay outcomes deposited in PubChem BioAssay by Broad Institute.
Sampled rows, rich in hits. Any-hit rate of the full collection: about 2.4%.
PGC1a acetyl inh: lowers PGC1a acetylation signal in U2OS cells; AlphaScreen anti-acetyl-lysine; with virally co-expressed GCN5 acetyltransferase; inhibition, % at 15.6 µM; 0.17% of 350,000 active; AID 651687;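 active = every replicate shows inhibition of at least 40%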;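 note: 0% = neutral control wells and 100% = positive control wells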
S100A4 inh HTS: blocks human S100A4 binding to myosin IIA peptide. inhibition, % at 10.7 µM. S100A4/TAMRA-MyoIIA peptide fluorescence polarization. P26447. 0.14% of 360,000 active;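 active = mean inhibition of at least 70% across replicates, with every replicate also reaching that level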
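System – human S100A4 monomer protein, biochemical binding assay · Buffer or medium – Calcium-containing HEPES buffer, pH 7.2 · Timing – 5 min between mix addition and reading · Also added – TAMRA-labelled myosin IIA heavy-chain peptide probe, 5 nM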
ARNT TACC3 PPI: ARNT/TACC3 interaction disruption. AlphaScreen His-ARNT PAS-B/GST-TACC3 binding, luminescence; TACC3 fragment carries E629A point mutation. inhibition, % at 9.99 µM. 0.66% of 390,000 active;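 active = mean inhibition of replicates at least 50% and at least half of replicates each reaching 50%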;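 note: 0% = complete ARNT plus TACC3 wells and 100% = ARNT alone without TACC3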
Casp6 inh: blocks human caspase-6 cleavage activity | P55212 | purified caspase-6, Z-VEID-R110 cleavage fluorescence | inhibition, % at 12.5 µM | 0.53% of 350,000 active;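 active = mean inhibition across replicates at least about 35%, with every replicate also reaching that limit, limit read from the data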;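 note: 0% = median of neutral control wells and 100% = no fluorescence left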
rRNA inh HTS: inhibits bacterial ribosomal RNA function over humanized ribosomes. E. coli WT GFP vs humanized-ribosome RFP mutants, fluorescence, 24 h; active compounds read low; DMSO median 0, no signal -100. GFP signal change (wild-type ribosome), % (no concentration beside the values). 1.6% of 350,000 active. AID 720706;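 active = significant combined selectivity score with lowered wild-type GFP, culture density cut under 30%, mutant RFP and density less affected; inactive = any of these conditions unmet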
ERAP1 inh: ERAP1 (human) enzyme inhibition | Q9NZ08 | recombinant ERAP1, Leu-AMC fluorescence, 60 min | inhibition, % at 10.7 µM | 0.15% of 340,000 active | AID 652197;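 active = mean replicate inhibition of at least 30%, or all replicates individually reaching that 30% level; inactive = mean below 30% and not every replicate reaching it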;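 note: 0% = neutral control wells and 100% = L-leucinethiol positive control wells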
Target sequence (Q9NZ08 whole entry, looked up): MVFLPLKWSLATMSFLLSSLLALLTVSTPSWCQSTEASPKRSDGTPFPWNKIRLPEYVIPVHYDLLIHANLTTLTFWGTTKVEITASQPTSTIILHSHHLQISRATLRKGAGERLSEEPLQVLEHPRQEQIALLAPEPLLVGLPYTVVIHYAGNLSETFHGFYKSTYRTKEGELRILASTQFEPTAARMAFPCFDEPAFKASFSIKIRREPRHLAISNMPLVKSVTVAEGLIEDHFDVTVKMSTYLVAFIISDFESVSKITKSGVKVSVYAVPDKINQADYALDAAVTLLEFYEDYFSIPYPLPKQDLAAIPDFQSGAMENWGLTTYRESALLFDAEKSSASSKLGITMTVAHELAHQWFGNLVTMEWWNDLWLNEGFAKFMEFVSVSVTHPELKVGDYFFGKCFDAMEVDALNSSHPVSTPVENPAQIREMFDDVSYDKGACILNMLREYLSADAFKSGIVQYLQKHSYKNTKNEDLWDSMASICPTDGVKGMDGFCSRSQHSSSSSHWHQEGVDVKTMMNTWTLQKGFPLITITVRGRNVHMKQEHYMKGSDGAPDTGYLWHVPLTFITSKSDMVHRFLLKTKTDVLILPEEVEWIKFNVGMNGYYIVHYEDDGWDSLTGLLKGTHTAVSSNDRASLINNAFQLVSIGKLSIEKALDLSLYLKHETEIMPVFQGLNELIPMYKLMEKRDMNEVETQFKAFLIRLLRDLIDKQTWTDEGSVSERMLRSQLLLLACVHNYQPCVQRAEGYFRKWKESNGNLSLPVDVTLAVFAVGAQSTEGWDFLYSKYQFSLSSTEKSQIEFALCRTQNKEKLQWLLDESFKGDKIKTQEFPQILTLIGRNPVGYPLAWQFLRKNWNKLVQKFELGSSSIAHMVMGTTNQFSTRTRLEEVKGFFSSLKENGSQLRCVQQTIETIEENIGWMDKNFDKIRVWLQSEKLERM
The depositor's hits bear a star; u = inconclusive; x = no result shown; + = active, no number.

SMILES	PGC1a acetyl inh	S100A4 inh HTS	ARNT TACC3 PPI	Casp6 inh	rRNA inh HTS	ERAP1 inh
CCOc1ccccc1N(C(=O)Nc1ccc(Cl)cc1)C1=NCCS1	57.0	-1.0	x	0.4	-21.2*	4.8
COc1ccc2cc(CN(CC3CCCO3)S(=O)(=O)c3ccccc3Cl)c(=O)[nH]c2c1 (stereo unspecified)	3.5	-2.8	-0.8	5.0	-36.1*	-1.6
O=C1c2ccccc2C(c2nnnn2Cc2ccccc2)N1Cc1ccc2c(c1)OCO2 (stereo unspecified)	x	-2.0	x	1.6	-27.4*	-5.8
CC1=C/C(=C(/c2cc(C)c(O)c(Br)c2)c2ccccc2S(=O)(=O)O)C=C(Br)C1=O	x	-18.6	49.0*	13.9	-11.6	2.5
CSc1nc2nccc(/C=C\c3ccccc3)n2n1	49.5*	x	-2.6	x	x	x
COc1ccc(OC)c(S(=O)(=O)NCc2cc(-c3ccccc3)no2)c1	-0.4	-5.2	1.4	0.8	3.2	-1.8
CCOc1ccc(C2=Nc3ccc(Br)cc3C(c3ccc(N4CCOCC4)cc3)=NN2)cc1	x	x	-4.7	x	x	x
C[C@@H]1CN([C@@H](C)CO)C(=O)Cc2cc(NS(=O)(=O)c3cccs3)ccc2O[C@H]1CN(C)Cc1ccc(Cl)c(Cl)c1	10.1	-7.6	16.5	-2.4	-3.5	0.3
C[C@@H]1CCCCO[C@H](CN(C)Cc2ccc3c(c2)OCO3)[C@@H](C)CN([C@@H](C)CO)C(=O)c2cc(N(C)C)ccc2O1	-3.9	x	x	x	2.1	x
COc1ccc(CC(=O)NCCC2=CCCCC2)cc1	-12.7	2.9	-4.8	-1.7	-17.3	1.4
CCCN1C(=O)c2ccc(C(=O)Nc3ccccc3C(=O)O)cc2C1=O	0.3	-5.6	-4.4	0.2	-21.2*	-3.2
O=C(N/N=C/c1c(Cl)cccc1Cl)c1cccc(F)c1	-9.9	-3.2	2.7	-2.5	11.9	1.5
CCC(=O)NC(=S)NNC(=O)c1ccc(O)cc1	-5.0	2.7	75.1*	-4.2	-34.9	3.2
C[C@@H]1CN(C)C(=O)Cc2ccccc2O[C@@H]1CN(C)S(C)(=O)=O	x	x	x	x	1.3	x
CCCN1C[C@H](C)[C@@H](OC)CN(C)C(=O)c2ccc(NC(=O)Nc3c(C)noc3C)cc2OC[C@H]1C	0.1	2.6	-7.5	-1.1	-1.8	2.8
Cc1ccc(S(=O)(=O)Nc2ccc3c(c2)C(=O)N(C)[C@@H]2CC[C@H](CC(=O)NCCc4ccncc4)O[C@@H]2CO3)cc1	3.1	4.7	-4.8	1.0	0.3	-2.2
CC(C)(O)C#Cc1ccc(C(=O)NC(CCCNC(N)=O)C(=O)O)s1 (stereo unspecified)	81.8*	6.0	-5.2	3.0	14.5	0.1
O=C1NC(=O)/C(=C\c2ccc(Br)o2)S1	x	16.4	3.9	49.1*	0.9	4.2
COc1ccc(-c2ccc(S(=O)(=O)NCC3CCCO3)cc2)cc1 (stereo unspecified)	x	x	-4.6	x	x	x
O=C(Nc1ccc(-c2ccccc2)cc1)[C@@H]1[C@@H](CO)[C@@H]2Cn3c(cccc3=O)[C@@H]2N1CC1CCCC1	10.6	2.8	x	-2.9	-6.0	1.1
COCC#Cc1ccc(CC[C@H]2O[C@H]3CC[C@H](CO)O[C@H]3C[C@@H]2n2cc(C3(O)CCCC3)nn2)cc1	-4.3	x	x	x	x	x
CC(=O)Nc1cccc(C(=O)OCC(=O)c2ccccc2Cl)c1	0.9	28.7	-6.6	x	-24.2*	-1.3
COc1ccc(CNC(=O)C2CCC(CNS(=O)(=O)c3cccc4cccnc34)CC2)cc1 (stereo unspecified)	-5.6	-0.2	-2.4	-2.1	-2.8	-0.4
CCCCn1c(SCC(=O)Nc2ccc3c(c2)OCCO3)nnc1C(CC)N(C)C (stereo unspecified)	x	0.3	-0.1	2.8	-0.1	1.3
Cc1ccc([C@@H]2CC=C(C(=O)O)CN2S(=O)(=O)c2ccccc2C)cc1	x	2.6	-1.1	-0.1	-25.2*	0.9
SMILES	PGC1a acetyl inh	S100A4 inh HTS	ARNT TACC3 PPI	Casp6 inh	rRNA inh HTS	ERAP1 inh
O=C1C(Cl)=C(Nc2ccccc2)C(=O)c2ccccc21	x	-0.8	2.2	4.6	7.7	3.9
O=C(Nc1nc2ccccc2s1)c1cc(-c2ccco2)nc2ccccc12	x	-0.8	-8.0	1.3	10.8	-5.7
O=C1CN(Cc2ccc(F)cc2)C[C@@H]2[C@H](c3ccc(Br)cc3)[C@@H](CO)N12	-5.2	-0.9	x	-0.2	-3.5	-2.4
O=S(=O)(NCC1CCCO1)c1ccc(-c2ccc(Cl)cc2)cc1 (stereo unspecified)	-2.2	1.1	-5.3	-2.2	-25.4*	x
CCC(=O)N1[C@@H]2CN(S(=O)(=O)c3ccccc3F)c3ccccc3[C@@H]2[C@@H]1CO	0.0	-29.1	-15.1	0.9	1.2	0.6
CCC(=O)N(C)C[C@H]1Oc2ncc(Br)cc2C(=O)N([C@H](C)CO)C[C@@H]1C	1.1	1.3	21.4	-3.4	7.0	1.0
O=c1oc2ccccc2c(O)c1Sc1c(O)c2ccccc2oc1=O	0.5	x	75.9*	x	x	x
CCN(CC)c1ccc(C=Nc2cccnc2Cl)c(O)c1	-8.2	8.9	+	29.9	3.1	0.7
CCn1c(SCC(=O)Nc2ccc3c(c2)OCCO3)nnc1-c1ccccn1	2.2	x	27.1	x	x	x
CN1C(=O)c2cc(NC(=O)C3CC3)ccc2OC[C@H]2O[C@@H](CC(=O)NCC3CCCCC3)CC[C@H]21	-3.2	u	0.6	1.7	-3.4	-0.4
CCOc1ccc(S(=O)(=O)Nc2cc(NS(=O)(=O)c3ccc(OCC)cc3)cc(C(=O)O)c2)cc1	x	2.0	x	70.1*	-0.9	2.4
O=C(Nc1ccc(OCCO)cc1)c1csc([C@@H]2O[C@H](CO)[C@H](O)[C@H](O)[C@H]2O)n1	5.6	-3.1	x	2.6	5.8	-4.3
C[C@@H]1CCCCO[C@@H](CN(C)S(=O)(=O)c2cn(C)cn2)[C@H](C)CN([C@@H](C)CO)C(=O)c2cc(NC(=O)C3CCCCC3)ccc2O1	x	115.7*	-4.5	-1.3	0.3	-9.3
Cc1ccc2c(C)c(C(=O)NCCc3ccco3)oc2c1C	-4.3	-3.9	-1.8	-4.2	-25.6*	-0.8
